Here are results for 1 compound from BindingDB's records for doi:10.1021/jm0009538 (Paris-Sud University, 2000).

The test has as its target 5-hydroxytryptamine receptor 4 (Homo sapiens, UniProt Q13639). In words: Concentration required to produce half-maximal response against 5-hydroxytryptamine receptor in the presence of 10 nM compound in isolated human atrial myocytes. In a few lines: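 Whole-cell patch clamp on enzymatically dissociated human atrial myocytes, room temperature (19–25 °C); Cs-based internal, pCa 8.5; I_Ca at 0 mV every 8 s, peak minus current at end of 400-ms pulse.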

Chain of 5-hydroxytryptamine receptor 4 (Q13639 whole entry): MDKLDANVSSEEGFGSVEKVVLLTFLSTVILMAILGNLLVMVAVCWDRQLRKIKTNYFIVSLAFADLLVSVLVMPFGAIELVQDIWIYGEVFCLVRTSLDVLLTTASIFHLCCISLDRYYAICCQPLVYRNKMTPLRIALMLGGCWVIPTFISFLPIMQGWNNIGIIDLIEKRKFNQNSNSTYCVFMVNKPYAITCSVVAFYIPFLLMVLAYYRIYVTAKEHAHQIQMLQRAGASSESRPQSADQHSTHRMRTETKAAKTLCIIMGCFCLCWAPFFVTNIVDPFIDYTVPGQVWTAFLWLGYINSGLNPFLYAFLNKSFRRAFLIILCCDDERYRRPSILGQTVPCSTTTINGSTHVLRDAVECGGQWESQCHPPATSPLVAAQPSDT

By EC50 is commonly meant the concentration needed to bring the measured effect to its halfway point. For `COc1cc(N)c(Cl)cc1C(=O)OCCN1CCN(c2ncccn2)CC1` [4-Amino-5-chloro-2-methoxy-benzoic acid 2-(4-pyrimidin-2-yl-piperazin-1-yl)-ethyl ester], the EC50 was 66 nM.
